KDM4C inh – inhibitors of human demethylase GASC-1 KDM4C; GST-KDM4C 2-372, H3K9me3 peptide, LANCE TR-FRET; inhibition, % at 12.5 µM; 0.15% of 96,000 active;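 active means mean replicate inhibition above about 25%, with at least 55% of replicates also reaching it, limit read from the data, passing the limit was not always enough; inconclusive means only one of those two conditions met; inactive means neither condition met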
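reagent = H3K9me3 peptide substrate, Fe(II), 2-oxoglutarate | system = GST-tagged GASC-1 (JMJD2C) catalytic fragment, aa 2-372 | amount = enzyme final amount 10 nM | read-out = Fall in 671/618 emission ratio as inhibition | medium = HEPES buffer, pH 7.5, plus ascorbate | schedule = 30 min reaction, 60 min detection, RT | measured by = LANCE TR-FRET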
Pf Dd2 inh – inhibitors of Plasmodium falciparum Dd2 growth | P. falciparum Dd2 growth, SYBR Green, 72 h; hits give low values | activity change, % at 10 µM | 2.3% of 94,000 active; in the data active means activity change below about -80%; inconclusive means no clear call, values can overlap the other calls
IDH1 R132H inh – inhibitors of human IDH1 R132H | IDH1 R132H reductase, diaphorase/resazurin fluorescence, 60 min | inhibition, % at 10 µM | AID 624101 | 0.18% of 70,000 active; in the data active means inhibition above about 34%; inconclusive means no clear call, values can overlap the other calls; inactive means below about 11%;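 further: 0% = DMSO and 100% = no enzyme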
Target sequence (O75874 whole entry R132H): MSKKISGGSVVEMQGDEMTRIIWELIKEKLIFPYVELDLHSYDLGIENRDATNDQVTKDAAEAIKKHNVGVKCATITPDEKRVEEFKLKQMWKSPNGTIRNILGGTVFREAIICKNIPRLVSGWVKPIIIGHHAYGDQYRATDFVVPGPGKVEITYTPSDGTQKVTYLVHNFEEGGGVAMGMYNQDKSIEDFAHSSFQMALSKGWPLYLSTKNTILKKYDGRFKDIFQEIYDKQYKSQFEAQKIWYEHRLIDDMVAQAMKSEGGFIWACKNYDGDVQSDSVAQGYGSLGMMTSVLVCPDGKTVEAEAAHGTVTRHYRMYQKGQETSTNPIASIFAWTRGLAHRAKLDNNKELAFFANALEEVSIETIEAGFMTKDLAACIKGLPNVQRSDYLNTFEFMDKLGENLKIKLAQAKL
T cruzi growth-1 – T. cruzi proliferation inhibition; T. cruzi beta-gal in NIH3T3, GalScreen luminescence, 90 h; inhibition, % at 8.34 µM; 5.9% of 77,000 active;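 active means mean inhibition above about 93%, with at least 55% of replicates each passing it, limit read from the data, passing the limit was not always enough; inconclusive means only one of those two conditions holds; inactive means neither condition holds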
T cruzi growth-2 – Trypanosoma cruzi proliferation inhibition; 72% of 5,600 active; AID 651739; T. cruzi beta-gal in NIH3T3, GalScreen luminescence, 90 h; shares compounds with T cruzi growth-1; inhibition, % at 8.35 µM;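 active means mean replicate inhibition above about 95% and at least 55% of replicates individually reaching it, limit read from the data; inconclusive means only one of the two criteria is met; inactive means neither criterion is met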
T cruzi growth-3 – Trypanosoma cruzi proliferation inhibition; shares compounds with T cruzi growth-1; T. cruzi beta-gal in NIH3T3, GalScreen luminescence, 90 h; inhibition, % at 2.09 µM; 21% of 5,600 active;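 active means mean inhibition above about 95%, with at least 55% of replicates also reaching it, limit read from the data; inconclusive means meets just one of the two conditions; inactive means meets neither condition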;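 further: plate controls were neutral control median for no effect and positive control median for full effect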
3T3 cytotox – cytotoxicity in mouse NIH/3T3 fibroblasts | shares compounds with T cruzi growth-1 | NIH/3T3 viability, CellTiter-Glo ATP luminescence, 90 h | cytotoxicity (signal decrease), % at 8.35 µM | 14% of 5,600 active | AID 651742;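 active means mean signal decrease across replicates above about 35% based on untreated-well scatter, with enough replicates individually passing, limit read from the data; inconclusive means no rule stated though some were filed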;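 further: 0% = median of neutral control wells and 100% = median of positive control wells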
NIH3T3 tox 2 – NIH/3T3 (mouse) viability loss. shares compounds with T cruzi growth-1. NIH/3T3 viability, CellTiter-Glo ATP luminescence, 90 h. inhibition, % at 24.9 µM. 56% of 5,600 active;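 active means mean loss of cell viability signal at or above a set limit, and enough replicates individually reaching it; inconclusive means meets only the mean limit or only the replicate share; inactive means meets neither condition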;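 further: 0% = median of neutral control wells and 100% = median of positive control wells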
Starred values were filed as active, the others as inactive. Only some compounds are listed: those with a hit (about 5.8% of all), similar ones and a draw of the others.

For O=C(C[C@H]1C[C@H]2c3cc(NS(=O)(=O)c4ccc(F)cc4)ccc3O[C@H]2[C@H](CO)O1)NCc1ccc(-c2ccccc2)cc1 the results were KDM4C inh -6.2, Pf Dd2 inh -71.1, IDH1 R132H inh 0.7, T cruzi growth-1 100.6*, T cruzi growth-2 86.9, T cruzi growth-3 101.0*, 3T3 cytotox 66.3* and NIH3T3 tox 2 67.4*.
Screening CC(=O)N1CC(=O)N2[C@H](CO)[C@@H](c3ccc(-c4ccc(C(=O)N(C)C)cc4)cc3)[C@@H]2C1 returned KDM4C inh -1.0 and Pf Dd2 inh 25.3.
Screening Cc1noc(C)c1S(=O)(=O)Nc1ccc2c(c1)C(=O)N([C@H](C)CO)C[C@H](C)[C@H](CN(C)C(=O)Nc1ccc(C(F)(F)F)cc1)OCCCC[C@H](C)O2 returned KDM4C inh 0.5, Pf Dd2 inh -20.3, IDH1 R132H inh 0.3 and T cruzi growth-1 100.6.
For CN1c2ccc(-c3ccc(F)cc3)cc2[C@H]2[C@H](CCN2C(=O)c2ccccn2)[C@@H]1CO the results were KDM4C inh 2.2, Pf Dd2 inh -8.0 and T cruzi growth-1 32.3.
Screening CC(Oc1ccccc1)C(=O)Nc1c[nH]c(=O)[nH]c1=O (stereo unspecified) returned IDH1 R132H inh 0.0.
Screening C[C@@H]1CN([C@H](C)CO)S(=O)(=O)c2ccc(-c3ccncc3)cc2O[C@H]1CN(C)Cc1ccccn1 returned KDM4C inh -2.0, Pf Dd2 inh -31.0, T cruzi growth-1 112.4*, T cruzi growth-2 93.6, T cruzi growth-3 inconclusive, 3T3 cytotox inconclusive and NIH3T3 tox 2 57.6*.
For CCCN(C)C[C@H]1Oc2cc(C#CC3CCCCC3)ccc2S(=O)(=O)N([C@H](C)CO)C[C@H]1C the results were KDM4C inh -1.6, Pf Dd2 inh -78.2, IDH1 R132H inh 4.1 and T cruzi growth-1 89.5.
CC(C)CC#Cc1ccc2c(c1)O[C@@H](CN(C)C(=O)c1ccccc1)[C@@H](C)CN([C@H](C)CO)S2(=O)=O was read as KDM4C inh -6.2, Pf Dd2 inh -56.5 and IDH1 R132H inh 0.2.
Screening O=C(C[C@H]1CC[C@@H]2[C@H](COC[C@@H](O)CN2Cc2ccc3c(c2)OCO3)O1)Nc1ccc(-c2ccccc2)cc1 returned KDM4C inh 2.1, Pf Dd2 inh -32.3 and T cruzi growth-1 89.1.
CO[C@H](CN(C)S(=O)(=O)c1ccc(F)cc1)[C@H](C)CN([C@H](C)CO)S(=O)(=O)c1cccc(Cl)c1 was read as KDM4C inh -0.8, Pf Dd2 inh -19.5, IDH1 R132H inh -0.1, T cruzi growth-1 101.4*, T cruzi growth-2 88.4, 3T3 cytotox 28.8 and NIH3T3 tox 2 55.3*.
Screening O=C(Nc1cccc(F)c1)N1CCCCN2[C@H](CO)[C@H](c3ccc(C#Cc4cccnc4)cc3)[C@@H]2C1 returned KDM4C inh -1.9, Pf Dd2 inh -71.5 and T cruzi growth-1 41.2.
For O=C(c1cccc(F)c1)N1CCCCN2[C@H](CO)[C@@H](c3ccc(/C=C/c4ccccc4)cc3)[C@H]2C1 the results were KDM4C inh -1.9, Pf Dd2 inh -35.7 and T cruzi growth-1 92.2.
Cc1noc(C)c1NC(=O)N(C)C[C@H]1Oc2c(NC(=O)Nc3ccccc3)cccc2C(=O)N([C@@H](C)CO)C[C@@H]1C was read as KDM4C inh -0.5, Pf Dd2 inh -2.1, IDH1 R132H inh 0.9 and T cruzi growth-1 -50.3.
For C[C@@H]1CCCCO[C@@H](CN(C)S(=O)(=O)c2cccs2)[C@H](C)CN([C@H](C)CO)C(=O)c2cc(NC(=O)NC3CCCCC3)ccc2O1 the results were KDM4C inh -3.5, Pf Dd2 inh inconclusive, T cruzi growth-1 118.2*, T cruzi growth-2 106.2*, T cruzi growth-3 35.8, 3T3 cytotox 1.9 and NIH3T3 tox 2 -2.8.
Screening CC(C)NC(=O)N(C)C[C@@H]1Oc2ccc(NC(=O)Nc3cccc4ccccc34)cc2C(=O)N([C@H](C)CO)C[C@H]1C returned KDM4C inh 0.0, Pf Dd2 inh 15.3 and T cruzi growth-1 20.5.
Screening CC(C)(C)[S@](=O)N1Cc2cc(C(=O)NCc3ccccc3F)nc(-c3cccc(-c4ccncc4)c3)c2[C@@H]1CCO returned KDM4C inh -1.3, Pf Dd2 inh -77.3, IDH1 R132H inh -0.1, T cruzi growth-1 99.2*, T cruzi growth-2 102.5*, T cruzi growth-3 90.5, 3T3 cytotox 19.9 and NIH3T3 tox 2 103.2*.
Screening CCc1cnc(N2[C@H](C#N)[C@H](c3ccc(C#CCC4CCCC4)cc3)[C@@H]2CO)s1 returned KDM4C inh -3.4, Pf Dd2 inh -58.3, T cruzi growth-1 97.6*, T cruzi growth-2 91.0, T cruzi growth-3 114.2*, 3T3 cytotox -9.4 and NIH3T3 tox 2 inconclusive.
O=C(c1ccc(F)cc1)N1CCCCN2[C@H](CO)[C@H](c3ccc(-c4ccccc4)cc3)[C@H]2C1 was read as KDM4C inh -0.6, Pf Dd2 inh -22.9 and T cruzi growth-1 65.1.
C/C=C/c1ccc2c(c1)O[C@H](CN(C)Cc1ccccc1F)[C@H](C)CN([C@H](C)CO)S2(=O)=O was read as KDM4C inh 0.2, Pf Dd2 inh -1.2, IDH1 R132H inh 0.0, T cruzi growth-1 109.5*, T cruzi growth-2 102.5*, T cruzi growth-3 68.6, 3T3 cytotox 26.9 and NIH3T3 tox 2 105.5*.
`Cc1ccccc1S(=O)(=O)N1CCCCN2[C@H](CO)[C@@H](c3ccc(-c4cccc(F)c4)cc3)[C@H]2C1` gave KDM4C inh -0.9, Pf Dd2 inh -39.8, T cruzi growth-1 106.3*, T cruzi growth-2 103.5*, T cruzi growth-3 59.2, 3T3 cytotox 18.2 and NIH3T3 tox 2 75.8*.
For CCCC#Cc1ccc2c(c1)O[C@H](CN(C)C(=O)C1CCC1)[C@H](C)CN([C@@H](C)CO)S2(=O)=O the results were KDM4C inh -0.1, Pf Dd2 inh -9.9, IDH1 R132H inh 1.8, T cruzi growth-1 98.3*, T cruzi growth-2 107.2*, T cruzi growth-3 80.2, 3T3 cytotox 27.5 and NIH3T3 tox 2 45.3*.
